Assay results as given in ChEMBL document CHEMBL4834403, “Design and Synthesis of Novel Epigenetic Inhibitors Targeting Histone Deacetylases, DNA Methyltransferase 1, and Lysine Methyltransferase G9a with In Vivo Efficacy in Multiple Myeloma” (J Med Chem, 2021).
Active and inactive are the calls of the source. The calls are words filed in the database; no cut-off is given here.

Assays:
[1] = molecular target: T1, Histone-lysine N-methyltransferase EHMT2 (Mus musculus, UniProt Q9Z148); test: Inhibition of mouse thymus 6His-sumo-tagged G9a (969 to 1263 residues) expressed in Escherichia coli BL21 (DE3) using histone H3 as substrate incubated for 30 mins by MALDI-TOF-MS analysis
T1 sequence (Q9Z148 whole entry): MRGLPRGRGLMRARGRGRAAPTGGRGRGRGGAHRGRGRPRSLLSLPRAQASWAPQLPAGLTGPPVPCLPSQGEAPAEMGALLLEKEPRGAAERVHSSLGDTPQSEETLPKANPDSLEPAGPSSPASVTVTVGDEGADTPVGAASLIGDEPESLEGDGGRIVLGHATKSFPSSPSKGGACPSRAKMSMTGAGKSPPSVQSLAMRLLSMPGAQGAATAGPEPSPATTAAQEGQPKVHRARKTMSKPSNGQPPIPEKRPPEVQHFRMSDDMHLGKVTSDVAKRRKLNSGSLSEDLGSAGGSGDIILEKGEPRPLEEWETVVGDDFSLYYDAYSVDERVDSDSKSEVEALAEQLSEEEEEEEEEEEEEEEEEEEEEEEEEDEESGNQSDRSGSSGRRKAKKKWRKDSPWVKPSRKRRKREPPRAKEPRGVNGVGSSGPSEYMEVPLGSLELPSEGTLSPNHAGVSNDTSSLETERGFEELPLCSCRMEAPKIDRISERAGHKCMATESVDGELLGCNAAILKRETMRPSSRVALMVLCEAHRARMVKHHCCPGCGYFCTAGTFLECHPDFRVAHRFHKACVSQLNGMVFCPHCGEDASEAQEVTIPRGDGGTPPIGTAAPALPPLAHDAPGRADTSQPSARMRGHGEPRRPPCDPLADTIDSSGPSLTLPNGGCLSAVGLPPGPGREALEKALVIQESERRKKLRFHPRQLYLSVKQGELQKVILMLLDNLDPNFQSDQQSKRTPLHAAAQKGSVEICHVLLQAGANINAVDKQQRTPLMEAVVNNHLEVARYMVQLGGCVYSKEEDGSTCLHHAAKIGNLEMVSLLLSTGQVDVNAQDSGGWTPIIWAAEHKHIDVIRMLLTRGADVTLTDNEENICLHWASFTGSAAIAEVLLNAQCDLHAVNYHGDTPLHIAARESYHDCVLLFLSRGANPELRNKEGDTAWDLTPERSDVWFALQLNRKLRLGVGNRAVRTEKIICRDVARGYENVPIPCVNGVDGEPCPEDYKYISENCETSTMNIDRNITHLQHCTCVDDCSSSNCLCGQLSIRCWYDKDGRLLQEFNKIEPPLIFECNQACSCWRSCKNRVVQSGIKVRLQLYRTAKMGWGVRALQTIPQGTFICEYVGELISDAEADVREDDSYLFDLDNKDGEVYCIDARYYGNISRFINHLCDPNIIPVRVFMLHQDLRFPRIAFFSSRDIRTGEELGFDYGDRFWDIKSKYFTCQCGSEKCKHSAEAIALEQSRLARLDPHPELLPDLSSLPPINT

[2] = test system: MM1.S; test: Antiproliferative activity against human MM1.S cells assessed as inhibition of cell proliferation measured up to 72 hrs by CellTiter96 Aqueous one reagent based assay; type: functional
[3] = molecular target: T2, Protein deacetylase HDAC6 (Homo sapiens, UniProt Q9UBN7); test: Inhibition of full length human N-terminal GST-tagged HDAC6 using fluorogenic acetylated peptide as substrate incubated for 30 mins by fluorescence plate reader assay
T2 sequence (Q9UBN7 whole entry): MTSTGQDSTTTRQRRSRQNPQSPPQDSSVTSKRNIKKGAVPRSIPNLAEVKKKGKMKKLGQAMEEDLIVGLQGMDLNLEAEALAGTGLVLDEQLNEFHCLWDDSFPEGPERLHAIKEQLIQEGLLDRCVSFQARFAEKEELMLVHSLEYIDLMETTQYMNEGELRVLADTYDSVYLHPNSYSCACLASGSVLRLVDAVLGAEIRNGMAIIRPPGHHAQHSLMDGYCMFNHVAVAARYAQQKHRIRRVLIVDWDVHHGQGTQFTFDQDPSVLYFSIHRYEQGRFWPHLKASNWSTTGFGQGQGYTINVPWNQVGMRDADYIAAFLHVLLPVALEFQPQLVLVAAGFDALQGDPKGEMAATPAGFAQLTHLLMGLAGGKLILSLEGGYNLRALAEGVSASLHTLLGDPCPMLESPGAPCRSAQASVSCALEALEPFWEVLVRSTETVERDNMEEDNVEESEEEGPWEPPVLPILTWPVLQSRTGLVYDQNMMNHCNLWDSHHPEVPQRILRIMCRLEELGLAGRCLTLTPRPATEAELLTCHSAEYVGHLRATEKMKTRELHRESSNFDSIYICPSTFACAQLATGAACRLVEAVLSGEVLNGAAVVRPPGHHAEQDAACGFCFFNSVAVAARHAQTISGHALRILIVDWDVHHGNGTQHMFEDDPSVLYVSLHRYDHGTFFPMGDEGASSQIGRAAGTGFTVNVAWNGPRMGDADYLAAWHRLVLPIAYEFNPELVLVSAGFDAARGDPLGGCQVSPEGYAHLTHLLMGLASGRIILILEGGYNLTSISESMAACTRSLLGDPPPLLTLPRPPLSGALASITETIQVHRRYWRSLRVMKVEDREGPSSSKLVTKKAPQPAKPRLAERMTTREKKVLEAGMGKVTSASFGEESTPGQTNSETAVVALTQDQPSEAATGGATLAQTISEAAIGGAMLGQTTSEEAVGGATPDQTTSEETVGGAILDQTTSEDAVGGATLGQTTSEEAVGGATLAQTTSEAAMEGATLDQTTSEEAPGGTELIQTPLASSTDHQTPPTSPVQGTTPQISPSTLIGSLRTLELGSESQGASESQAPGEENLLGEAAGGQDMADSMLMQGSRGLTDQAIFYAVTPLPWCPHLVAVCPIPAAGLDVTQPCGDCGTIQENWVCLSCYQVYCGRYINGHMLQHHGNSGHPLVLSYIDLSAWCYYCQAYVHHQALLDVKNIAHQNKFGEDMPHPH

[4] = Permeability of the compound in PBS/EtOH buffer (70:30) incubated for 18 hrs by UV plate reader based PAMPA assay; type: ADME; details: read-out: permeability
[5] = molecular target: T3, Histone-lysine N-methyltransferase EHMT2 (Homo sapiens, UniProt Q96KQ7); test: Inhibition of human G9a enzyme using histone monomethyl-H3K9 peptide as substrate incubated for 1 hr in presence of SAM by TR-FRET assay
T3 sequence (Q96KQ7 whole entry): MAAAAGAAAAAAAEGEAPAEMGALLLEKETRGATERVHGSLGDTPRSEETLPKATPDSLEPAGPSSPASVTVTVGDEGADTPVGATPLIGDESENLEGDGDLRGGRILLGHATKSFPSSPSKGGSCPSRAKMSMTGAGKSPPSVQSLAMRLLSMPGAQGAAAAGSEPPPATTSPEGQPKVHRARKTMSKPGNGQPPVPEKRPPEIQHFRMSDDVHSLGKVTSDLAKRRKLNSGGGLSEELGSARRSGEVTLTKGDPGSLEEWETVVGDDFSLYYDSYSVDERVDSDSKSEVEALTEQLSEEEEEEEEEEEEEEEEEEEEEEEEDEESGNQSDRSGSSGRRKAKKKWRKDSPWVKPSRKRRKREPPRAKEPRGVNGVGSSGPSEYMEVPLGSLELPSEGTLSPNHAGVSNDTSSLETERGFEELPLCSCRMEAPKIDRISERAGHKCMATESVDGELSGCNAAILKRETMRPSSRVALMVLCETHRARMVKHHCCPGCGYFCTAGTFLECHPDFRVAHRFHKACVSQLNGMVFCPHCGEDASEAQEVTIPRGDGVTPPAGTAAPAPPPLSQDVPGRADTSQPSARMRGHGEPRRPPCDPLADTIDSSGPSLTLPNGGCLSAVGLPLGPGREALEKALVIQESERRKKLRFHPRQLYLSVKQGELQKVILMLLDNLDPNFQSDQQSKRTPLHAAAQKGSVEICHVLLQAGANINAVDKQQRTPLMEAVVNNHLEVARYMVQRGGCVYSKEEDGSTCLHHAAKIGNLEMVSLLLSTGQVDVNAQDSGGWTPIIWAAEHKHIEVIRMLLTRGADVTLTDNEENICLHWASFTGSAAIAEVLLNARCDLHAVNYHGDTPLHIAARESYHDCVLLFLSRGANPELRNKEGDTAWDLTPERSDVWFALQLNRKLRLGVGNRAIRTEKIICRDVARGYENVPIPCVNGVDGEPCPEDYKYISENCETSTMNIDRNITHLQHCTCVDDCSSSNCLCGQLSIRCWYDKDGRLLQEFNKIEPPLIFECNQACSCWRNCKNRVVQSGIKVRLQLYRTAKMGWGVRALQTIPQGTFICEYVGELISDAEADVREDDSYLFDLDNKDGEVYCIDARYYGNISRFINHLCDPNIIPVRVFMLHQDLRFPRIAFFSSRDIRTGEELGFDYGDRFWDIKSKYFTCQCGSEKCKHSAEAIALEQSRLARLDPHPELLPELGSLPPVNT

[6] = molecular target: Histone deacetylase 3/Nuclear receptor corepressor 2 (HDAC3/NCoR2) (Homo sapiens, UniProt O15379); test: Inhibition of full length human C-terminal His-tagged HDAC3/human N-terminal GST-agged NCOR2 using fluorogenic acetylated peptide as substrate incubated for 30 mins by fluorescence plate reader assay; type: protein-complex assay
[7] = test system: THLE-2; test: Cytotoxicity against human THLE-2 cells assessed as decrease in cell viability measured after 72 hrs by Vialight-plus cell proliferation assay; type: cell-based; details: thle-2, 72 h
In short: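 Human THLE-2 cells exposed to compound for 72 h. Cytotoxicity reported as LC50 and pLC50, averaged from at least two independent experiments on different days.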

[8] = molecular target: DNA (cytosine-5)-methyltransferase 1 (Homo sapiens, UniProt P26358); test: Inhibition of human DNMT1 enzyme using polydeoxy-inosine polydeoxy-cytosine DNA as substrate incubated for 15 mins in presence of SAM by TR-FRET assay
[9] = molecular target: Histone deacetylase 2 (Homo sapiens, UniProt Q92769)
[10] = molecular target: Histone deacetylase 1 (Homo sapiens, UniProt Q13547); test: Inhibition of full length human C-terminal His-tagged/C-terminal Flag-tagged HDAC1 using fluorogenic acetylated peptide as substrate incubated for 30 mins by fluorescence plate reader assay
[11] = molecular target: T4, Histone-lysine N-methyltransferase EHMT2 (Homo sapiens) (UniProt Q96KQ7); test: Inhibition of G9A in human MM1.S cells assessed as decrease in H3K9Me2 levels up to 50 uM after 48 hrs by Western blot analysis; type: cell-based; details: dose microM <=50, time 48.0 hrs
T4 sequence (whole entry): T3 sequence (Q96KQ7 whole entry)
In short: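 MM1.S cells exposed 48 h across a concentration range. Global H3K9Ac and H3K9me2 read by Western blot; run in duplicate.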

[12] = time hrs <=72, read-out: pGI50 (converted)

Sequence of Histone deacetylase 3/Nuclear receptor corepressor 2 (HDAC3/NCoR2) (O15379 whole entry): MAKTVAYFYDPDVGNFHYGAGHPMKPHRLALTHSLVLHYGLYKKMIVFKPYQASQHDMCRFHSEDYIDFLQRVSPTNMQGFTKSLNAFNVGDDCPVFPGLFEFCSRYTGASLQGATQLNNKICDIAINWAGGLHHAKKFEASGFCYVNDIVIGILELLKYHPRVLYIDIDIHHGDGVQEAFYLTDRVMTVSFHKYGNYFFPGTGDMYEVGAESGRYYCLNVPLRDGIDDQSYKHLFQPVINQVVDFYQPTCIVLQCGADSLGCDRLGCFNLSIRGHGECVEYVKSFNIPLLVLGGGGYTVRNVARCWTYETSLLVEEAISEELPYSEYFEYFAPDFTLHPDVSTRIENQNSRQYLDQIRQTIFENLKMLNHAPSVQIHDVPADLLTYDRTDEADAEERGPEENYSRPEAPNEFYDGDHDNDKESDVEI
Sequence of Histone deacetylase 3/Nuclear receptor corepressor 2 (HDAC3/NCoR2) (Q9Y618 whole entry, further chain): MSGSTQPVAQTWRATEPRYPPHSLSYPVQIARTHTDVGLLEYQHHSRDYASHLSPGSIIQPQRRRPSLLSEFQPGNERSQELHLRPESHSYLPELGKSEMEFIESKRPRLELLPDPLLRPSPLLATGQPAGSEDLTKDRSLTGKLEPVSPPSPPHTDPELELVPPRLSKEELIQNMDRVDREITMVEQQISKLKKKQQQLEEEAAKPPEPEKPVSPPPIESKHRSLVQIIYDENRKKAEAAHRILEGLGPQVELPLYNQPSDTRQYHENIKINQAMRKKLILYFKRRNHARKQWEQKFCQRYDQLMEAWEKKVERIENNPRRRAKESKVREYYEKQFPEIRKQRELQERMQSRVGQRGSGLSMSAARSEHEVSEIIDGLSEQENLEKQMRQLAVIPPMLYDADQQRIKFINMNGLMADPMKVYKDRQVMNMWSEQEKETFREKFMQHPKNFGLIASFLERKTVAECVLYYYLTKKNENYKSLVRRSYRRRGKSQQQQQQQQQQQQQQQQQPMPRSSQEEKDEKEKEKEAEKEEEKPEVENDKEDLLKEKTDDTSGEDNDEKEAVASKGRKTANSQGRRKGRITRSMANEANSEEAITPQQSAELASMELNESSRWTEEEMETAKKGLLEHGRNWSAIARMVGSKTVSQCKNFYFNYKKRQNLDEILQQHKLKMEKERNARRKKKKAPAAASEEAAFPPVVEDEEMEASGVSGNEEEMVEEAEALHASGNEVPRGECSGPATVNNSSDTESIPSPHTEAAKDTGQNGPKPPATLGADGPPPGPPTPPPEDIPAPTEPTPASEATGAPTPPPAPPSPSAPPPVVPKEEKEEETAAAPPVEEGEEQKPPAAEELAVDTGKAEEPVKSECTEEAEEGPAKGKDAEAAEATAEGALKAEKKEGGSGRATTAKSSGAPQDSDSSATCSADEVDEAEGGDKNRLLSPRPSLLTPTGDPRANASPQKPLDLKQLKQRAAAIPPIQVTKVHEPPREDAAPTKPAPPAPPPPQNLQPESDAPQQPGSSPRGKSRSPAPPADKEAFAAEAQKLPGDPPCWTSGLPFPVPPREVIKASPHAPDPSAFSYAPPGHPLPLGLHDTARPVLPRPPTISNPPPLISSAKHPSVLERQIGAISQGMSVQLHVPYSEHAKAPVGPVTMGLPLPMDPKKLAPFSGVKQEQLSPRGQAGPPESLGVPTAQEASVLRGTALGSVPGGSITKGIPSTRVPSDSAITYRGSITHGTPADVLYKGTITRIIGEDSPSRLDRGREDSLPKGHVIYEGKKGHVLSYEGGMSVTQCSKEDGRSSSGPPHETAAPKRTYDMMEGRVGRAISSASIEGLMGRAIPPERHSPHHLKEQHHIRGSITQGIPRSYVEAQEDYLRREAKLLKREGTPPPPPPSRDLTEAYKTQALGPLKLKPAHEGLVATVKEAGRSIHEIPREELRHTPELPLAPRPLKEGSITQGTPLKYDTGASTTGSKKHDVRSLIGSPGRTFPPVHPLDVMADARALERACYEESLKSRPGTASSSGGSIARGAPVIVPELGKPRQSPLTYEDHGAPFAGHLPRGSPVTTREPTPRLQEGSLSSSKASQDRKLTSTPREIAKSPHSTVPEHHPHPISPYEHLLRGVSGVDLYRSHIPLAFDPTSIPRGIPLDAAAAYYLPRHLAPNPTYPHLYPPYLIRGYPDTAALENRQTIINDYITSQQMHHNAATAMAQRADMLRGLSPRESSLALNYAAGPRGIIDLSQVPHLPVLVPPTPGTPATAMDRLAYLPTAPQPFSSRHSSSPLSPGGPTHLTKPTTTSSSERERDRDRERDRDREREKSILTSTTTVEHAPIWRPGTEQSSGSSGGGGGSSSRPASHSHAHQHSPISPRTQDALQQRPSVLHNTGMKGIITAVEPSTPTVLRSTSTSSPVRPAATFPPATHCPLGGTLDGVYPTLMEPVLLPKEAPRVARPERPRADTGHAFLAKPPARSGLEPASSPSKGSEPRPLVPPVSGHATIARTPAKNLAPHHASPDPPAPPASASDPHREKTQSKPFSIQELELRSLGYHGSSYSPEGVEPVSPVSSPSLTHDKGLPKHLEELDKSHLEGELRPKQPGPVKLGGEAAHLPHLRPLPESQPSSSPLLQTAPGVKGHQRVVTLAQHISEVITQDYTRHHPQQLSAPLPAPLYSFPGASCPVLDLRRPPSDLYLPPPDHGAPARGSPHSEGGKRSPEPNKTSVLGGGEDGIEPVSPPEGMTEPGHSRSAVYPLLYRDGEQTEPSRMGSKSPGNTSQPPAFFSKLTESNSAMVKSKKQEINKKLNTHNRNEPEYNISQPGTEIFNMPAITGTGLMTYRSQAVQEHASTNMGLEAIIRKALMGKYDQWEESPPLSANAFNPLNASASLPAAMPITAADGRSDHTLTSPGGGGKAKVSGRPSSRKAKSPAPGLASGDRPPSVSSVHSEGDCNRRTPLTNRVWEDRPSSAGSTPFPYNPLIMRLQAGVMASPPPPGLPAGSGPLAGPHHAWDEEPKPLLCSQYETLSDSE
Sequence of Histone deacetylase 2 (Q92769 whole entry): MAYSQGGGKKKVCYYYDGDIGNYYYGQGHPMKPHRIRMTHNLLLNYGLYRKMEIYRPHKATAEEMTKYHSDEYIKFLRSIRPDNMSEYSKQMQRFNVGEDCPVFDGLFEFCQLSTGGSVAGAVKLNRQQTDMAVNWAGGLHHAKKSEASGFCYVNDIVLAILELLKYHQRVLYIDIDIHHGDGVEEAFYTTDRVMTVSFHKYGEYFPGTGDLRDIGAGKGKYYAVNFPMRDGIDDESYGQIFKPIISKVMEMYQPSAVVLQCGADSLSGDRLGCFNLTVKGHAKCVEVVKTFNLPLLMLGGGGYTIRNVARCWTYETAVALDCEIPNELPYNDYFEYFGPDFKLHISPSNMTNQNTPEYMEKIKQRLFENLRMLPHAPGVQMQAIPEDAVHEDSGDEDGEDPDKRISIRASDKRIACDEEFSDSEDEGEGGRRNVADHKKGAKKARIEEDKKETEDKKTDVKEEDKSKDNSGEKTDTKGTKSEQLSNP
Sequence of DNA (cytosine-5)-methyltransferase 1 (P26358 whole entry): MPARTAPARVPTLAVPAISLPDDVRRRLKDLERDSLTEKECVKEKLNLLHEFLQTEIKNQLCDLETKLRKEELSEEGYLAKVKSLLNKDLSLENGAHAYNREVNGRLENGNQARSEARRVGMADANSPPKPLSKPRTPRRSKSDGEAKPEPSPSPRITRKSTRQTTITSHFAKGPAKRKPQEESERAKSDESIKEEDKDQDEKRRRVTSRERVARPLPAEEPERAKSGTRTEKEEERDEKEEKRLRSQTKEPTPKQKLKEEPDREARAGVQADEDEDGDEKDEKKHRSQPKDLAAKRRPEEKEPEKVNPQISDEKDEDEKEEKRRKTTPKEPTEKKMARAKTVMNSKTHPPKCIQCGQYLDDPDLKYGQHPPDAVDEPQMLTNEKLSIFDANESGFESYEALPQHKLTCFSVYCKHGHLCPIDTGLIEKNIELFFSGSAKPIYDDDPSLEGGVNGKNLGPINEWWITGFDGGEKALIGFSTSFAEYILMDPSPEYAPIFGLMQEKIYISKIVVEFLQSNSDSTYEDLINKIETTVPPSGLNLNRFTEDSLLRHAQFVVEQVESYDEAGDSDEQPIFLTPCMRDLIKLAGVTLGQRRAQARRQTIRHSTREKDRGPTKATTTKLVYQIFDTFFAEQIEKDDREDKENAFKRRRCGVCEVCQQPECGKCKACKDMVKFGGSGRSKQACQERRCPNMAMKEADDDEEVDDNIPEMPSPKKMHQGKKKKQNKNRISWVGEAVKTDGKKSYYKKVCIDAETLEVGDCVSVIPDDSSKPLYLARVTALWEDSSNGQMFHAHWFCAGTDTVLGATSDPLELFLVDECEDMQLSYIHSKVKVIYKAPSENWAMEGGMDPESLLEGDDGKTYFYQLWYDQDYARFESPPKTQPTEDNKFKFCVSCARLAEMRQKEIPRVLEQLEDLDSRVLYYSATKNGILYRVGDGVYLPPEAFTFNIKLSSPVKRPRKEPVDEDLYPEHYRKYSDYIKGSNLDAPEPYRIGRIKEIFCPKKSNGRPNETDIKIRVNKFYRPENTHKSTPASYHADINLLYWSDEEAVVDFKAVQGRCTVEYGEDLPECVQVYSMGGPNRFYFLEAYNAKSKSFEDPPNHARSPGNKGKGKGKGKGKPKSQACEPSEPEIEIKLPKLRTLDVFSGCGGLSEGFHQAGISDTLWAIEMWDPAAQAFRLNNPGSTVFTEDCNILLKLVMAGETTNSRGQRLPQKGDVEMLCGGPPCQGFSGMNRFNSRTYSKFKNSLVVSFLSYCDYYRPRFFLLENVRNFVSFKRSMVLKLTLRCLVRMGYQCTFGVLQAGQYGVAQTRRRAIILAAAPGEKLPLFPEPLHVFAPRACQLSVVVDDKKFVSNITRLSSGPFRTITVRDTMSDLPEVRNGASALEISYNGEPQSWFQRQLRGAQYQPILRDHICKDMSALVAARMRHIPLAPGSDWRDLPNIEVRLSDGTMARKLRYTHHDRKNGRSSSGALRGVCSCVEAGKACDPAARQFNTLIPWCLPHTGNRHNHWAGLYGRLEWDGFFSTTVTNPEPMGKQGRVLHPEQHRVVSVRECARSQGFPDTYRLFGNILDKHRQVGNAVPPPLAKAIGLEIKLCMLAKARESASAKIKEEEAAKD

COc1ccc2c(NC3CCN(Cc4ccccc4)CC3)nc(NCCNC(=O)CCCCCC(=O)NO)nc2c1
IC50 [1]: 7140 nM

COc1cc2nc(-c3ccc(C)o3)cc(NCc3ccc(C(=O)NO)cc3)c2cc1OC
GI50 ([2]; time hrs <=72, read-out: GI50): 520 nM
GI50 [2, 12]: 525 nM
IC50 [3]: 22 nM
Papp at 18 h [4]: 0.534 ×10⁻⁶ cm/s
IC50 [5]: > 10000 nM
IC50 [6]: 44 nM
LC50 [7]: 2330 nM
pLC50 [7]: 5.63
IC50 [8]: 5400 nM
IC50 [9]: 91 nM
IC50 [10]: 14 nM

COc1cc2nc(-c3ccc(C)o3)cc(NC3CCN(c4ncc(C(=O)NO)cn4)CC3)c2cc1OC
GI50 ([2]; time hrs <=72, read-out: GI50): 1020 nM
GI50 [2, 12]: 1020 nM
IC50 [3]: 343 nM
Papp at 18 h [4]: 0.596 ×10⁻⁶ cm/s
IC50 [5]: > 10000 nM
IC50 [6]: 73 nM
LC50 [7]: 3090 nM
pLC50 [7]: 5.51
IC50 [8]: 7140 nM
IC50 [9]: 409 nM
IC50 [10]: 63 nM

COc1cc2nc(-c3ccc(C)o3)cc(NCC3C4CCC3CN(c3ncc(C(=O)NO)cn3)C4)c2cc1OC (configuration not stated)
GI50 ([2]; time hrs <=72, read-out: GI50): 459 nM
GI50 [2, 12]: 457 nM
IC50 [3]: 239 nM
Papp at 18 h [4]: 0.959 ×10⁻⁶ cm/s
IC50 [5]: > 10000 nM
IC50 [6]: 33 nM
LC50 [7]: 1350 nM
pLC50 [7]: 5.87
IC50 [8]: 1680 nM
IC50 [9]: 125 nM
IC50 [10]: 22 nM

COc1cc2c(NCc3ccc(C(=O)NO)cc3)cc(-c3ccc(C)o3)nc2cc1OCCCN1CCCC1
GI50 ([2]; time hrs <=72, read-out: GI50): 4500 nM
GI50 [2, 12]: 4470 nM
IC50 [3]: 11 nM
Papp at 18 h [4]: 0.1 ×10⁻⁶ cm/s
IC50 [5]: 471 nM
IC50 [6]: 21 nM
LC50 [7]: 11300 nM
pLC50 [7]: 4.95
IC50 [8]: 795 nM
IC50 [9]: 60 nM
IC50 [10]: 9 nM

COc1cc2nc(-c3ccc(C)o3)cc(NCC3CCC(C(=O)NO)CC3)c2cc1OC (configuration not stated)
GI50 ([2]; time hrs <=72, read-out: GI50): 5830 nM
GI50 [2, 12]: 5750 nM
IC50 [3]: 41 nM
Papp at 18 h [4]: 0.393 ×10⁻⁶ cm/s
IC50 [5]: > 10000 nM
IC50 [6]: 206 nM
LC50 [7]: 9600 nM
pLC50 [7]: 5.02
IC50 [8]: 2850 nM
IC50 [9]: 274 nM
IC50 [10]: 38 nM

COc1cc2c(cc1OCCCN1CCCC1)N=C(N)C21CCC1
inhibition [11]: Active
